Rows were chosen to be rich in hits. Some 2.4% of all compounds tested hit in one or more screens of this group.
rRNA inh HTS = selective bacterial rRNA inhibition in E. coli; E. coli WT GFP vs humanized-ribosome RFP mutants, fluorescence, 24 h; active compounds read low; DMSO median 0, no signal -100; GFP signal change (wild-type ribosome), % (no concentration beside the values); 1.6% of 350,000 active; AID 720706;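 active = significant combined selectivity score with lowered wild-type GFP, culture density cut under 30%, mutant RFP and density less affected; inactive = any of these conditions unmet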
PGC1a acetyl inh = PGC1a acetylation modulation, inhibitor mode; AID 651687; 0.17% of 350,000 active; U2OS PGC1a acetylation, AlphaScreen anti-acetyl-lysine; with virally co-expressed GCN5 acetyltransferase; inhibition, % at 15.6 µM;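 active = every replicate shows inhibition of at least 40%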
ARNT-TACC3 inh = disruptors of human ARNT/TACC3 interaction; AlphaScreen His-ARNT PAS-B/GST-TACC3 binding, luminescence; TACC3 fragment carries E629A point mutation; Q9Y6A5; 0.66% of 390,000 active; inhibition, % at 9.99 µM;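 active = mean inhibition of replicates at least 50% and at least half of replicates each reaching 50%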
S100A4 MyoIIA = blocks human S100A4 binding to myosin IIA peptide | P26447 | S100A4/TAMRA-MyoIIA peptide fluorescence polarization | inhibition, % at 10.7 µM | 0.14% of 360,000 active | AID 652163;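 active = mean inhibition of at least 70% across replicates, with every replicate also reaching that level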
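System – human S100A4 monomer protein, biochemical binding assay · Buffer or medium – Calcium-containing HEPES buffer, pH 7.2 · Timing – 5 min between mix addition and reading · Also added – TAMRA-labelled myosin IIA heavy-chain peptide probe, 5 nM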
ERAP1 HTS inh = blocks human ERAP1 aminopeptidase activity | Q9NZ08 | inhibition, % at 10.7 µM | 0.15% of 340,000 active | recombinant ERAP1, Leu-AMC fluorescence, 60 min;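 active = mean replicate inhibition of at least 30%, or all replicates individually reaching that 30% level; inactive = mean below 30% and not every replicate reaching it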
Target sequence (Q9NZ08 whole entry, looked up): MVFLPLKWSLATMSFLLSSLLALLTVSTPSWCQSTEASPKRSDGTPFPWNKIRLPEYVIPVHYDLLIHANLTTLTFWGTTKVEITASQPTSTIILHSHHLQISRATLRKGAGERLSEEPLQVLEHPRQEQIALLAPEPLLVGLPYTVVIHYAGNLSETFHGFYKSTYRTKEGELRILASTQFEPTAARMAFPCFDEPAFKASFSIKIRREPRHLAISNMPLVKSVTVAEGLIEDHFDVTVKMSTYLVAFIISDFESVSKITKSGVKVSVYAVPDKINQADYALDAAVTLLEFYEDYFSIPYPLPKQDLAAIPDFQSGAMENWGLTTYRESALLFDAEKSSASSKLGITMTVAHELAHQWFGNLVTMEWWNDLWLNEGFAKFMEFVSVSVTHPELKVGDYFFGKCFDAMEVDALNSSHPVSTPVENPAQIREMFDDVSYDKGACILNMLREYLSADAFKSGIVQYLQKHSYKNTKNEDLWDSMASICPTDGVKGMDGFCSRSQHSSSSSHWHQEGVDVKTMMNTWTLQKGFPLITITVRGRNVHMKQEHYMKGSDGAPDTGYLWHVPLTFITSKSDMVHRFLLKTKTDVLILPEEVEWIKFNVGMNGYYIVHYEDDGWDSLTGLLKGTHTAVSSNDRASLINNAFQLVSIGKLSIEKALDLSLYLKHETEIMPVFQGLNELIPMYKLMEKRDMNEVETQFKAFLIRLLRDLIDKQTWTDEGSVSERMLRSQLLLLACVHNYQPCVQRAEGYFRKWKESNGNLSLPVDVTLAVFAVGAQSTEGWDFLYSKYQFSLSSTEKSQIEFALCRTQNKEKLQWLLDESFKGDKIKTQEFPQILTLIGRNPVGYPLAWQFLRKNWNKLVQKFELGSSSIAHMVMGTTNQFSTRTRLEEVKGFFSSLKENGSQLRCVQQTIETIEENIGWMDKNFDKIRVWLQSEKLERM
CASP6 VEID inh = inhibitors of human caspase-6; P55212; purified caspase-6, Z-VEID-R110 cleavage fluorescence; inhibition, % at 12.5 µM; 0.53% of 350,000 active; AID 686996;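 active = mean inhibition across replicates at least about 35%, with every replicate also reaching that limit, limit read from the data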
Hits are given with their value; 0 = inactive; - = no result shown.

SMILES	rRNA inh HTS	PGC1a acetyl inh	ARNT-TACC3 inh	S100A4 MyoIIA	ERAP1 HTS inh	CASP6 VEID inh
C[C@H]1COCn2nncc2CC[C@H](C)C(=O)N1	0	-	-	-	-	-
CNC[C@H]1Oc2ncc(-c3cccc(C(=O)N(C)C)c3)cc2C(=O)N([C@H](C)CO)C[C@@H]1C	0	0	-	-	-	-
CC(C)NC(=O)N(C)C[C@@H]1Oc2ccc(NS(=O)(=O)c3ccc(Cl)cc3)cc2C(=O)N([C@@H](C)CO)C[C@H]1C	0	0	0	0	0	0
COc1ccc2c3c(n(C)c2c1)[C@@H](CO)N(C(=O)Nc1ccc(F)cc1)CC31CCN(C(=O)Cc2ccncc2)CC1	0	0	-	0	0	0
O=C(C1=C(Nc2ccccc2)c2ccccc2S(=O)(=O)N1)c1ccccc1	-19.4	-	0	0	0	0
CC(=O)N(Cc1c(C)nn(-c2ccccc2)c1Cl)c1ccc(Cl)cc1	-	0	0	-	-	-
Oc1c(Br)cc(/C=N/n2c(-c3ccccc3)n[nH]c2=S)cc1Br	0	0	0	0	0	0
CCCNC(=O)[C@H]1[C@H](CO)[C@H]2Cn3c(ccc(-c4ccc(OC)cc4)c3=O)[C@H]2N1CCC	0	-	0	0	0	0
COCCNC(=O)C[C@@H]1C[C@@H]2c3cc(NC(=O)C4CCOCC4)ccc3O[C@@H]2[C@H](CO)O1	0	0	0	0	0	0
Cc1ccccc1C(=O)/C(C#N)=N/Nc1c(C)n(C)n(-c2ccccc2)c1=O	-	0	56.7	-	-	-
COc1cc(C2c3c(oc4ccccc4c3=O)C(=O)N2Cc2ccco2)ccc1O (stereo not drawn)	-	0	0	-	-	-
O=C([C@@H]1[C@@H](CO)[C@@H]2Cn3c(cccc3=O)[C@@H]2N1Cc1cc(F)ccc1F)N1CCOCC1	0	-	0	0	0	48.8
CCCCCOc1ccc(C(=O)NCCC(=O)NCCCC(=O)OCC)cc1	-25	0	0	0	0	0
COc1ccccc1NC(=O)Cn1cc(C(=O)c2ccco2)c2ccccc21	-26	0	0	0	0	0
CSc1nc(SC(C)C(=O)O)c2c3c(sc2n1)COC(C)(C)C3 (stereo not drawn)	-23	0	0	0	0	0
Cc1c(CCC(=O)N[C@@H](C)C(=O)O)c(=O)oc2cc3occ(-c4ccccc4)c3cc12	0	0	49	0	0	0
C[C@@H]1CN([C@H](C)CO)C(=O)c2cc(NC(=O)Nc3ccc4c(c3)OCO4)ccc2O[C@@H](C)CCCCO[C@H]1CN(C)Cc1ccncc1	0	0	0	0	0	0
C[C@@H]1CN([C@H](C)CO)C(=O)c2cc(-c3ccccc3F)cnc2O[C@H]1CN(C)C	0	0	0	0	0	0
O=C(c1ccc2c(c1)N(Cc1ccc(F)cc1)CCS2)N1CCOCC1	0	0	8.5	0	0	0
CCOc1ccc(N)c(SSc2cc(OCC)ccc2N)c1	0	-	0	0	38	-
S=C(c1ccc(-c2cccc(Cl)c2)o1)N1CCCCC1	-28.8	0	0	0	0	0
COc1ccc2c3c([nH]c2c1)[C@@H](CO)N(C(=O)c1ccccc1)CC31CCN(C(=O)CC2CC2)CC1	0	0	-	0	0	-
COc1ccc(N2CCN(Cc3nc(-c4ccccc4)no3)CC2)cc1	-19	0	0	0	0	0
Cc1ccc(NC(=O)C2CCCN(S(=O)(=O)c3c(C)noc3/C=C/N(C)C)C2)c(C)c1 (stereo not drawn)	0	0	0	0	0	0
Nc1nnnn1CC(=O)N/N=C/c1cc([N+](=O)[O-])ccc1O	0	0	66.9	0	0	0
SMILES	rRNA inh HTS	PGC1a acetyl inh	ARNT-TACC3 inh	S100A4 MyoIIA	ERAP1 HTS inh	CASP6 VEID inh
COc1ccc(C(=O)C2CCCN(C(=O)c3noc4c3CCCC4)C2)cc1F (stereo not drawn)	-25	0	0	0	0	0
CCOc1cc2c(cc1OCC)CN(C(=O)c1cccc(S(=O)(=O)N3CCCC3)c1)CC2	-19	0	-	0	0	0
O=C(c1ccc(-c2cc(O)c3ncccc3c2)cc1)N1CCNCC1	0	0	66	0	0	0
CCCS(=O)(=O)c1c(S(=O)(=O)CCC)c2c(C)cccn2c1C(=O)N/N=C/c1cc(O)cc(O)c1	-21	0	-	0	0	0
CC(=O)c1ccc(NC(=O)c2ccc(CSc3ccccc3)o2)cc1	-31.2	-	0	0	0	0
C=CCn1c(SCC(=O)Nc2nc3ccccc3s2)nc(O)c(CC)c1=O	-27	0	-	0	0	0
COc1cc(OC)cc(-c2nc3ccccc3c(=O)n2OC(=O)c2ccc(Br)cc2)c1	-25.3	0	0	0	0	0
O=C(/C=C/c1cccs1)N1CCN(c2ccc(O)cc2)CC1	0	-	0	0	0	62
O=C(NCCN1CCC(n2c(=O)[nH]c3ccccc32)CC1)N1c2ccccc2Sc2ccccc21	-36.2	-	-	0	0	0
CCCN1C[C@@H](C)[C@H](OC)CN(C)C(=O)c2cc(NS(=O)(=O)c3ccccc3)ccc2OC[C@H]1C	-	0	0	0	-	-
O=[N+]([O-])c1ccc(C(O)C(CO)NC(=S)Nc2ccccc2)cc1 (stereo not drawn)	-44.1	-	0	0	0	0
Cc1ccc(OCC(=O)Nn2c(C)nc3ccccc3c2=O)c(C(C)C)c1	-22.2	0	0	0	0	0
Cc1cc(C(=O)Nc2cccc3c2O[C@H](CN(C)S(=O)(=O)c2cn(C)cn2)[C@H](C)CN([C@H](C)CO)C3=O)n(C)n1	0	0	0	0	0	0
C[C@H](CO)N1C[C@H](C)[C@@H](CN(C)C(=O)Cc2ccncc2)Oc2cc(C#CC3(O)CCCC3)ccc2S1(=O)=O	0	0	-	-	-	-
CCCC#Cc1ccc([C@H]2[C@H](C#N)N(S(C)(=O)=O)[C@H]2CO)cc1	0	0	0	0	0	0
Cn1c(SCC(=O)c2ccc(O)c(O)c2)nnc1-c1ccccc1	0	0	0	0	0	0
C[C@@H]1CN([C@H](C)CO)C(=O)Cc2cc(NS(=O)(=O)c3ccc(F)cc3)ccc2O[C@H]1CN(C)C(=O)Nc1ccc2c(c1)OCO2	0	0	-	-	-	-
COc1ccc(CN(C)C[C@H]2Oc3ccc(NS(=O)(=O)c4c(C)noc4C)cc3C(=O)N([C@H](C)CO)C[C@@H]2C)cc1	0	0	0	0	0	0
Cc1ccc(/C=C(\CCC(=O)O)c2nc3ccccc3s2)cc1[N+](=O)[O-]	-29	0	0	0	0	0
CS(=O)(=O)Nc1ccc2c(c1)[C@H]1C[C@H](CC(=O)O)O[C@H](CO)[C@H]1O2	0	0	-	0	0	0
COCC(=O)N1CCCCN2[C@H](CO)[C@H](c3ccc(C#Cc4ccccc4)cc3)[C@H]2C1	0	0	0	0	0	0
COc1cccc(/C=N/Nc2nc3ccccc3[nH]2)c1OC	-25	-	0	0	0	0
O=C(CSc1ccc2ccccc2c1)Nc1ccncc1	0	0	0	0	0	0
CCOC(=O)c1[nH]c2ccccc2c1NC(=O)c1ccc(Br)o1	-19.1	0	0	0	0	0
COc1ccccc1Cn1c(=S)[nH]c2ccc(Br)cc2c1=O	0	0	0	0	0	0

Source: PubChem
